Experimental data of several laboratories.
Sample: Caco-2

| Structure (SMILES) | conditions | Papp A→B |
| --- | --- | --- |
| CCOCC(=O)N1CCC[C@H](C(=O)NCc2nc(-c3ccc(C)nc3)cs2)C1 | pH 7.4 | 15 ×10⁻⁶ cm/s |
| N#Cc1ccc(C[C@H](Nc2ncc(-c3ccc(F)cc3)o2)C(=O)N2CCc3ccccc32)cc1 | 100 µM, 2 h | 10.6 ×10⁻⁶ cm/s |
| Cc1c[nH]c2ncnc(N3C=C(C(=O)N4CCC[C@@H](N)C4)SCC3)c12 | 10 µM, pH 6.5 | < 0.3 ×10⁻⁶ cm/s |
| O=c1c2cc(Cl)ccc2[nH]c(=S)n1Cc1cccnc1 | 10 µM, 90 min, pH 7.4 | 17.7 ×10⁻⁶ cm/s |
| COc1ccccc1OCCNCC(O)COc1cccc2[nH]c3ccccc3c12 (stereo not drawn) | 5 µM, 2 h | 4.98 ×10⁻⁶ cm/s |
| CC(C)C(=O)OCc1cc2[nH]c(=S)n(Cc3cccnc3)c(=O)c2cc1Cl | 10 µM, 90 min, pH 7.4 | 1.4 ×10⁻⁶ cm/s |
| COc1ccc([C@@H]2CC(=O)c3c(O)cc(O)cc3O2)cc1O | 100 µg/mL, 2 h | 3.95 ×10⁻⁶ cm/s |
| CC(C)NCC(O)COc1cccc2ccccc12 (stereo not drawn) | 10 µM, 2 h | 29.7 ×10⁻⁶ cm/s |
| NCCOCC(=O)N1CCC[C@H](C(=O)NCc2nc(-c3ccc(C(F)(F)F)cc3)cs2)C1 | pH 7.4 | 0.1 ×10⁻⁶ cm/s |
| C=CC(=O)NC1CCN(c2ncc3ncnc(Nc4ccc(Oc5ccc6c(c5)ncn6C)c(C)c4)c3n2)CC1 | – | ~6.8 ×10⁻⁶ cm/s |
| N#Cc1ccc(C[C@H](NC(=O)c2cc3cc(F)ccc3[nH]2)C(=O)N2CCc3ccccc32)cc1 | 100 µM, 2 h | 1.2 ×10⁻⁶ cm/s |
| O=c1cc(-c2ccc(O)cc2)oc2c([C@@H]3O[C@H](CO)[C@@H](O)[C@H](O)[C@H]3O)c(O)cc(O)c12 | 50 µg/mL | 0.254 ×10⁻⁶ cm/s |
| CNS(=O)(=O)Cc1ccc2[nH]cc(CCN(C)C)c2c1 | 5 µM, 2 h | 0.36 ×10⁻⁶ cm/s |
| CCONC(=O)N1CCC[C@H](C(=O)NCc2nc(-c3ccc(C#N)cc3)cs2)C1 | pH 7.4 | 6.5 ×10⁻⁶ cm/s |
| COc1ccc(CCC(=O)c2c(O)cc(O[C@@H]3O[C@H](CO)[C@@H](O)[C@H](O)[C@H]3O[C@@H]3O[C@@H](C)[C@H](O)[C@@H](O)[C@H]3O)cc2O)cc1O | 100 µg/mL, 2 h | 17 ×10⁻⁶ cm/s |
| Cc1ncc(Cl)cc1NCc1ccc(C(=O)N[C@@H](CC2CCCC2)C(=O)NC2CC2)s1 | 5 µM, 2 h, pH 7.4 | 0.22 ×10⁻⁶ cm/s |
| COc1ccc(-c2cc(=O)c3c(O)cc(O[C@@H]4O[C@H](CO[C@@H]5O[C@@H](C)[C@H](O)[C@@H](O)[C@H]5O)[C@@H](O)[C@H](O)[C@H]4O)cc3o2)cc1O | 100 µg/mL, 2 h | 45.2 ×10⁻⁶ cm/s |
| N[C@@H](COCC(=O)N1CCC[C@H](C(=O)NCc2nc(-c3ccc(C(F)(F)F)cc3)cs2)C1)c1ccccc1 | pH 7.4 | 8.5 ×10⁻⁶ cm/s |

| Structure (SMILES) | conditions | Papp A→B |
| --- | --- | --- |
| CCN1CCCC1CNC(=O)c1cc(S(N)(=O)=O)ccc1OC (stereo not drawn) | 5 µM, 2 h | 0.16 ×10⁻⁶ cm/s |
| COc1ccc(-c2coc3cc(O)cc(O)c3c2=O)cc1 | 100 µg/mL, 2 h | 20.4 ×10⁻⁶ cm/s |
| O=C(NCc1nc(-c2ccc(C(F)(F)F)cc2)cs1)[C@H]1CCCN(C(=O)COCCN2CCCC2)C1 | pH 7.4 | 1.8 ×10⁻⁶ cm/s |
| O=c1c2cc(Cl)ncc2[nH]c(=S)n1Cc1cccnc1 | 10 µM, 90 min, pH 7.4 | 34.6 ×10⁻⁶ cm/s |
| COCC(=O)N1CCC[C@H](C(=O)NCc2nc(-c3ccc(C#N)cc3)cs2)C1 | pH 7.4 | 24 ×10⁻⁶ cm/s |
| CCCCCOC(=O)Nc1nc(=O)n([C@@H]2O[C@H](C)[C@@H](O)[C@H]2O)cc1F | 4 h | 3.24 ×10⁻⁶ cm/s |
| O=c1c(O[C@@H]2O[C@H](CO)[C@H](O)[C@H](O)[C@H]2O)c(-c2ccc(O)c(O)c2)oc2cc(O)cc(O)c12 | 200 µg/mL | 0.349 ×10⁻⁶ cm/s |
| N=C(N)NCCCNC(=O)[C@@H]1CCCCN1C(=O)[C@@H](CC1CCCCC1)NCC(=O)O | 5 µM, 2 h | 0.05 ×10⁻⁶ cm/s |
| O=C(O)[C@H]1O[C@@H](Oc2cc3oc(-c4ccccc4)cc(=O)c3c(O)c2O)[C@H](O)[C@@H](O)[C@@H]1O | 100 µg/mL, 2 h | 10.8 ×10⁻⁶ cm/s |
| C[C@@H]1O[C@@H](OC[C@H]2O[C@@H](Oc3c(-c4ccc(O)c(O)c4)oc4cc(O)cc(O)c4c3=O)[C@H](O)[C@@H](O)[C@@H]2O)[C@H](O)[C@H](O)[C@H]1O | 100 µg/mL | 0.304 ×10⁻⁶ cm/s |
| CC(C)NCC(O)COc1cccc2ccccc12 (stereo not drawn) | 5 µM, 2 h | 12.6 ×10⁻⁶ cm/s |
| Cc1ccc(N(c2ccc(NC(=O)CN(C)c3ccccc3N3CCCC3=O)cc2)C(C)C)cc1 | – | 1.09 ×10⁻⁶ cm/s |
| Oc1cc(O)c2c(c1)O[C@H](c1ccc(O)c(O)c1)[C@@H](O)C2 | 100 µg/mL, 2 h | 11.7 ×10⁻⁶ cm/s |
| O=c1c2cc(Cl)ccc2[nH]c(=S)n1Cc1ccc(-c2nnn[nH]2)nc1 | 10 µM, 90 min, pH 7.4 | < 0.51 ×10⁻⁶ cm/s |
| O=C(CCc1ccc(O)cc1)c1c(O)cc(O)cc1O[C@@H]1O[C@H](CO)[C@@H](O)[C@H](O)[C@H]1O | 100 µg/mL, 2 h | 2.94 ×10⁻⁶ cm/s |
| N#Cc1ccc(C[C@H](Nc2nnc(-c3ccc(F)cc3)o2)C(=O)N2CCc3ccccc32)cc1 | 100 µM, 2 h | 62.9 ×10⁻⁶ cm/s |
| CCOC(=O)[C@H](CCc1ccccc1)N[C@@H](C)C(=O)N1CCC[C@H]1C(=O)O | 5 µM, 2 h | 0.13 ×10⁻⁶ cm/s |
| O=c1c(-c2ccc(O)cc2)coc2c([C@@H]3O[C@H](CO)[C@@H](O)[C@H](O)[C@H]3O)c(O)ccc12 | 100 µg/mL, 2 h | 45.7 ×10⁻⁶ cm/s |
